Test results as given in publication PMC3428507 (Journal of molecular biology, 2012).

Columns and labels:
[1] = biological target: T1, Pf1 PHD1 (Homo sapiens, UniProt Q96QT6); assay: Pulldown of GST-Pf1 PHD1 with biotinylated histone H3 peptides; type: binding; conditions: GST-Pf1 PHD1 (residues 53–103); wash 50 mM Tris pH 7.5, 150 mM NaCl, 0.05% NP-40; SDS-PAGE, Coomassie
Procedure, shortened: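 GST-Pf1 PHD1 (53–103) and GST-Pf1 PHD2 (268–319) came from E. coli and were eluted from glutathione resin with glutathione. They were incubated with an array of biotinylated histone H3 peptides on avidin beads. Washes also held 0.3 mg/ml BSA and 1 mM DTT. Bound protein was resolved by SDS-PAGE.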

[2] = biological target: T1, Pf1 PHD1; type: binding; conditions: even at molar concentrations; unpublished data
[3] = test system: Pf1 PHD2; assay: NMR titration of Pf1 PHD2 with small molecule mimics of histone modifications; type: binding, human; conditions: unpublished data
[4] = biological target: MRG15 CD (Homo sapiens, UniProt Q9UBU8); assay: NMR titration of 15N-labeled MRG15 CD with methyllysine peptides/ligands; type: binding
[5] = test system: Pf1 PHD1/MBD (residues 48–241); assay: NMR of 15N-labeled Pf1 PHD1/MBD with MRG15 proteins; type: binding, human; conditions: equimolar; 20 mM Tris pH 7.5, 50 mM NaCl, 10 μM ZnSO4, 15 mM DTT, 0.2% NaN3, 25 °C

T1 sequence (Q96QT6 48-116): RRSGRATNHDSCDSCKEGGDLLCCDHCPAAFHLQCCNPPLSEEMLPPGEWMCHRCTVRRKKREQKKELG
Chain of MRG15 CD (Q9UBU8 1-90 isoform Q9UBU8-2): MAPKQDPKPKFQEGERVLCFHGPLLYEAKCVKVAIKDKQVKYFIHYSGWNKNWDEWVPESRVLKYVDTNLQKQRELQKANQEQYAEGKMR

| Compound | binding to Pf1 PHD1 in pulldown [1] | interaction with Pf1 PHD2 in NMR titrations [3] | further results |
| --- | --- | --- | --- |
| 18–37: biotinylated H3 peptide spanning residues 18–37 | failed to do so |  |  |
| CC(=O)NCCCC[C@H](N)C(=O)O [acetyllysine] |  | lack of any interaction | interaction with Pf1 PHD1 in NMR titrations [2]: neither trimethyllysine nor acetyllysine interacted with Pf1 PHD1 |
| N[C@@H](COP(=O)(O)O)C(=O)O [phosphoserine] |  | lack of any interaction |  |
| C[C@@H](OP(=O)(O)O)[C@H](N)C(=O)O [phosphothreonine] |  | lack of any interaction |  |
| C[N+](C)(C)CCCC[C@H](N)C(=O)O [trimethyllysine] |  | lack of any interaction | interaction with Pf1 PHD1 in NMR titrations [2]: neither trimethyllysine nor acetyllysine interacted with Pf1 PHD1; Kd [4]: 11 ± 3.3 mM; perturbations in the MRG15 CD NMR spectrum ([4]; pH 7.5, 25 °C): induced a similar pattern of perturbations in the NMR spectrum of MRG15 CD as the aforementioned peptides |
| H3 peptide spanning residues 1–20: unmodified biotinylated histone H3 peptide spanning residues 1–20 | bound to Pf1 PHD1 |  |  |
| H3 peptides spanning residues 27–46: biotinylated H3 peptide spanning residues 27–46 | failed to do so |  |  |
| MRG15 MRG: MRG domain of MRG15 (residues 155–323) |  |  | effect on 15N-Pf1 PHD1/MBD spectrum [5]: disappearance of resonances corresponding to the PHD1 domain |
| dimethylarginine |  | lack of any interaction |  |
